Measured values published in ChEMBL document CHEMBL1126123, “Reversible inhibitors of the gastric (H+/K+)-ATPase. 3. 3-substituted-4-(phenylamino)quinolines” (J Med Chem, 1992).

Columns and labels:
[1] = target: Potassium-transporting ATPase (Rattus norvegicus) (UniProt P09626+P18598); assay: Inhibition of pentagastrin stimulated gastric acid secretion in anesthetized rat at 10 umol/kg upon intravenous administration; format: functional, organism-based; conditions: Stomach
[2] = target: T1, Potassium-transporting ATPase (Sus scrofa, UniProt P19156); assay: […] inhibit the activity of K+ stimulated gastric ATPase; format: tissue-based, Stomach
T1 sequence (P18434 whole entry): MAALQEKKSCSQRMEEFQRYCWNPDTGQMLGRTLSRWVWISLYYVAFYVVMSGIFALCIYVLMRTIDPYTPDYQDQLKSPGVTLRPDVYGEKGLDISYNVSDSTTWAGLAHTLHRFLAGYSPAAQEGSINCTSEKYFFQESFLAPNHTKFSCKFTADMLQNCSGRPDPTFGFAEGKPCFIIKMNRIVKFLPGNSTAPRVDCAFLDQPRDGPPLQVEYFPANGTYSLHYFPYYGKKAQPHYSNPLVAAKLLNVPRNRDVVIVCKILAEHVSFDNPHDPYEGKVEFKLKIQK
T1 sequence (P19156 whole entry): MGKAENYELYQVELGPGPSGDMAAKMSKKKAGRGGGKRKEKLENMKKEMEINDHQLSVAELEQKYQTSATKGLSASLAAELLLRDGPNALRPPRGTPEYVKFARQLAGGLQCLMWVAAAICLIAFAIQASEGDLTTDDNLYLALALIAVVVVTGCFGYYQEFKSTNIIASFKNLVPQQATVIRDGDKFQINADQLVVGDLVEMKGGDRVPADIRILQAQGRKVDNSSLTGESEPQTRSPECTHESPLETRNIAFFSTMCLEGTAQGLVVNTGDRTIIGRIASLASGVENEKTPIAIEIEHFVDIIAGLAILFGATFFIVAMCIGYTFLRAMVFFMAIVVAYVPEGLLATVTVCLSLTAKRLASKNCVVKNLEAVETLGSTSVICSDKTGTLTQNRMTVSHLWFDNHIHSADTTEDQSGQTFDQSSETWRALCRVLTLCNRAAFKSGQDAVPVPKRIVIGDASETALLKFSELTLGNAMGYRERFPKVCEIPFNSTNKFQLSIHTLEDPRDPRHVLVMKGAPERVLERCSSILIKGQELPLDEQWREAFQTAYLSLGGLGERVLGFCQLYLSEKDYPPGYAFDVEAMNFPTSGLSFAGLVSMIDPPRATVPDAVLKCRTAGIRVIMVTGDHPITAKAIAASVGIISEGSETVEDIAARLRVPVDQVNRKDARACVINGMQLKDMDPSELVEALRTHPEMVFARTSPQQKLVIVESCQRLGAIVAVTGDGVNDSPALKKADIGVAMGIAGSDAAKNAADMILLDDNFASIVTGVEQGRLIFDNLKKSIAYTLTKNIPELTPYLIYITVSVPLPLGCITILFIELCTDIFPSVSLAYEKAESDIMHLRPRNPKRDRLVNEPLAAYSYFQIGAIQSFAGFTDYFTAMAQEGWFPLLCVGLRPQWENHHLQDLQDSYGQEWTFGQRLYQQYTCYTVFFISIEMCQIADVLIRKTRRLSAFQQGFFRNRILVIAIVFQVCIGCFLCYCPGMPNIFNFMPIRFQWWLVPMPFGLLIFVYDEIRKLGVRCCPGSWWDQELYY
How it was run: (§1)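 Initial screen of K+-stimulated ATPase activity in a lyophilized gastric vesicle preparation at pH 7, in vitro.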

Canis familiaris [3] = assay: Inhibition of histamine stimulated gastric acid secretion was tested in heidenhain pouch dog at 4 uM/kg upon oral administration; format: functional, Canis lupus familiaris, Stomach
[4] = target: T2, Potassium-transporting ATPase subunit beta (Rattus norvegicus) (UniProt P18598); assay: Inhibition of pentagastrin stimulated gastric acid secretion in anesthetized rat upon intravenous administration; format: functional, organism-based; conditions: Stomach
T2 sequence (whole entry): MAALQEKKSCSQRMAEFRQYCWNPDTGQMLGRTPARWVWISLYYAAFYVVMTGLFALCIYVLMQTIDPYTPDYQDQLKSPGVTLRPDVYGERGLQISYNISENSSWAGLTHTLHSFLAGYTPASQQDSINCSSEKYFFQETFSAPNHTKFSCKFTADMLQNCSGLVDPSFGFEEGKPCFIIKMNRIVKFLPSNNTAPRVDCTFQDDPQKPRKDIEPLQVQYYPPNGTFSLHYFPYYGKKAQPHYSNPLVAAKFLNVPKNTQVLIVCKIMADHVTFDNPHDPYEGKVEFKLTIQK
How it was run: (§2)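 Anesthetized rat with lumen-perfused stomach; acid secretion induced by pentagastrin; compound given intravenously.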

Canis familiaris [5] = assay: Inhibition of histamine stimulated gastric acid secretion was tested in heidenhain pouch dog at 1 umol/kg upon intravenous administration; format: functional; conditions: Canis lupus familiaris, Stomach
[6] = target: T1, Potassium-transporting ATPase; assay: (§3) […] inhibit the activity of gastric H+/K+ ATPase; format: tissue-based, Stomach; how it was run: as §1
Rattus norvegicus [7] = assay: inhibition pentagastrin stimulated gastric acid secretion in anesthetized rat when compound (10 umol/kg) administered intravenously; format: functional, Stomach
Canis familiaris [8] = assay: Inhibition of histamine stimulated gastric acid secretion was tested in heidenhain pouch dog upon intravenous administration; format: functional; conditions: Canis lupus familiaris, Stomach
Rattus norvegicus [9] = assay: Compound was evaluated for inhibition pentagastrin stimulated gastric acid secretion in anesthetized rat when administered intravenously.; format: functional; conditions: Stomach, iv; how it was run: as §2
[10] = target: T3, Potassium-transporting ATPase (Sus scrofa) (UniProt P18434+P19156); assay: […] inhibit the activity of K+ stimulated gastric ATPase at 100 uM; format: tissue-based; conditions: Stomach
Canis familiaris [11] = assay: Inhibition of histamine stimulated gastric acid secretion was tested in heidenhain pouch dog upon oral administration; format: functional; conditions: Canis lupus familiaris, Stomach
[12] = target: T3, Potassium-transporting ATPase (Sus scrofa); assay: as §3; format: tissue-based; conditions: Stomach; how it was run: as §1

Row | Compound | inhibition [1] [%] | IC50 [2] [µM] | further results
1 | Cc1ccccc1Nc1ccnc2ccccc12 | 16 | 1.43 | –
2 | COc1cccc2c(Nc3ccccc3C)c(C(=O)NCc3ccccc3)cnc12 | 13 | 49 | –
3 | Cc1ccccc1Nc1c([N+](=O)[O-])cnc2ccccc12 | 30 | – | –
4 | CCC(=O)c1cnc2c(OC)cccc2c1Nc1ccccc1C | – | 0.4 | Inhibition (Canis familiaris [3]): 92.3%; ED50 [4]: 1.39 µmol/kg; inhibition in vivo at 1 µmol/kg (Canis familiaris [5]): 80.9%
5 | CCCC(=O)c1cnc2c(OC)cccc2c1Nc1ccccc1 | 34 | 4 | –
6 | COc1cccc2c(Nc3ccccc3C)c(C(N)=O)cnc12 | – | – | IC50 [6]: 15.3 µM
7 | CO/N=C(\C)c1cnc2c(OC)cccc2c1Nc1ccccc1C | – | 20.5 | –
8 | COc1cccc2c(Nc3ccccc3C)c(C(=O)c3ccccc3)cnc12 | – | 16.1 | –
9 | COc1cccc2c(Nc3ccccc3C)c(C(C)=O)cnc12 | – | 4.8 | ED50 [4]: 13.2 µmol/kg; inhibition in vivo at 1 µmol/kg (Canis familiaris [5]): 11%
10 | CCOC(=O)c1cnc2c(OC)cccc2c1Nc1ccccc1.Cl | – | – | IC50 [6]: 3.54 µM; Inhibition (Rattus norvegicus [7]): 38%
11 | CCOC(=O)c1cnc2c(OC)cccc2c1Nc1ccccc1C.Cl | – | – | Inhibition (Canis familiaris [3]): 11.1%; ED50 (Canis familiaris [8]): 0.49 µmol/kg; ED50 (Rattus norvegicus [9]): 8.23 µmol/kg
12 | COc1cccc2c(Nc3ccccc3C)c(C(=O)OCCN(C)C)cnc12 | 19 | 44 | –
13 | COc1cccc2c(Nc3ccccc3C)c(C(=O)C3CCCC3)cnc12 | 56 | 1.7 | Inhibition (Canis familiaris [3]): 55.7%
14 | CCCCCC(=O)c1cnc2c(OC)cccc2c1Nc1ccccc1C | – | 2.77 | ED50 [4]: 10.7 µmol/kg
15 | COc1cccc2c(Nc3ccccc3C)c(C(=O)N3CCCC3)cnc12 | 15 | – | inhibition [10]: 20%
16 | Cc1ccccc1Nc1c(N)cnc2ccccc12 | 27 | 30.6 | –
17 | CCC(CC)C(=O)c1cnc2c(OC)cccc2c1Nc1ccccc1C | 55 | 1.8 | –
18 | COc1cccc2c(Nc3ccccc3C)c(CO)cnc12 | – | – | IC50 [6]: 11.6 µM; Inhibition (Rattus norvegicus [7]): 5%
19 | COCC(=O)c1cnc2c(OC)cccc2c1Nc1ccccc1C | – | 12.1 | ED50 [4]: 12.2 µmol/kg
20 | CCCC(=O)c1cnc2c(OC)cccc2c1Nc1ccccc1C | – | 1.05 | ED50 (Canis familiaris [8]): 0.26 µmol/kg; ED50 (Canis familiaris [11]): 1.6 µmol/kg; ED50 [4]: 2.62 µmol/kg
21 | CCOC(=O)c1cnc2ccccc2c1Nc1ccccc1C | 49 | 0.6 | –
22 | COc1cccc2c(Nc3ccccc3C)c(C(=O)C3CCC3)cnc12 | 47 | 1.2 | –

Row | Compound | inhibition [1] [%] | IC50 [2] [µM] | further results
23 | CCCCNC(=O)c1cnc2c(OC)cccc2c1Nc1ccccc1C | 30 | 65 | –
24 | CCCSc1cnc2ccccc2c1Nc1ccccc1C | 11 | 5.14 | –
25 | COc1cccc2c(Nc3ccccc3C)c(C(C)O)cnc12 (stereo not given) | – | 24 | –
26 | COc1cccc2c(Nc3ccccc3C)c(C(=O)NC(C)(C)CO)cnc12 | 13 | – | inhibition [10]: 26%
27 | COc1cccc2c(Nc3ccccc3C)c(C(=O)C3CCCCC3)cnc12 | 42 | 3.8 | –
28 | COc1cccc2c(Nc3ccccc3C)c(C(=O)C(C)C)cnc12 | – | 1.09 | Inhibition (Canis familiaris [3]): 44.6%; ED50 [4]: 1.92 µmol/kg; inhibition in vivo at 1 µmol/kg (Canis familiaris [5]): 75%
29 | COc1cccc2c(Nc3ccccc3C)ccnc12 | – | 0.1 | ED50 [4]: 12.7 µmol/kg
30 | C=CCNC(=O)c1cnc2c(OC)cccc2c1Nc1ccccc1C | 38 | 3.45 | –
31 | CCOC(=O)c1cnc2c(OC)cccc2c1N(C)c1ccccc1 | – | 89 | –
32 | COc1cccc2c(Nc3ccccc3C)c(C(=O)C(C)(C)C)cnc12 | 63 | 2.6 | Inhibition (Canis familiaris [3]): 11.3%
33 | CCNC(=O)c1cnc2c(OC)cccc2c1Nc1ccccc1C | 58 | 2.94 | –
34 | COc1cccc2c(Nc3ccccc3C)c(C(=O)O)cnc12 | – | – | inhibition [12]: 30%
35 | CCCC(=O)c1cnc2ccccc2c1Nc1ccccc1C | – | 0.97 | ED50 [4]: 5.45 µmol/kg; inhibition in vivo at 1 µmol/kg (Canis familiaris [5]): 45.4%
36 | CNC(=O)c1cnc2c(OC)cccc2c1Nc1ccccc1C | – | – | IC50 [6]: 6.73 µM; Inhibition (Rattus norvegicus [7]): 28%
37 | CCC[S+]([O-])c1cnc2ccccc2c1Nc1ccccc1C (stereo not given) | 21 | – | inhibition [10]: 19%
38 | CCCC(O)c1cnc2c(OC)cccc2c1Nc1ccccc1C (stereo not given) | – | 55 | –
39 | CCOC(=O)c1cnc2c(OC)cccc2c1Oc1ccccc1C | – | – | inhibition [10]: 13%
40 | CN/C(=N\CCSCc1nc[nH]c1C)NC#N [CIMETIDINE] | – | – | ED50 (Canis familiaris [8]): 1.7 µmol/kg; ED50 (Canis familiaris [11]): 8.5 µmol/kg
41 | COc1cccc2c(Nc3ccccc3C)c(C)cnc12 | 12.5 | 6.1 | –
42 | Cc1ccccc1Nc1c(Br)cnc2ccccc12 | 31 | 14.1 | –
43 | CCCNC(=O)c1cnc2c(OC)cccc2c1Nc1ccccc1C | 40 | 22 | –
44 | CCCc1cnc2c(OC)cccc2c1Nc1ccccc1C | 34 | 8.63 | –
